# Compound activity from PubChem.
# Most compounds without a hit are left out; they make up all but 4.9% or so of the library.
# STAT1 blocker: STAT1 signaling inhibition; NIH 3T3 STAT1-luciferase reporter, IFN-gamma, luminescence; inhibition, % at 5.5 µM; 200,000 compounds, 0.35% hits; AID 920;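 active = inhibition above a set limit, the mean inhibition across all tested compounds plus 3 SD, cut at about 34% in these data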;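 note: 0% = IFN-gamma with DMSO and 100% = IFN-gamma with 300 µM nifuroxazide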
# STAT3 inh: STAT3 signaling inhibition; 190,000 compounds, 0.89% hits; AID 862; inhibition, % at 5.5 µM; U3A cells, IL-6 STAT3-luciferase reporter, luminescence; host cell line lacks STAT1;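 active = inhibition above the mean inhibition across all screened compounds plus 3 SD, cut at about 44% in these data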;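 note: 0% = DMSO only wells and 100% = 100 µM nifuroxazide control wells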
# STAT1 activator: increases IFN-gamma driven STAT1 reporter signal. NIH 3T3 STAT1-luciferase reporter, luminescence; 100% = IFN-gamma alone, no compound. activation (% of control), % at 5.5 µM. 200,000 compounds, 2.6% hits;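 active = activation above the screen-wide mean activation plus 3 SD, cut at about 130% in these data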;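 note: raw ratio to IFN-gamma control signal so 100% means no change and 0% no light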
# STAT3 activator: STAT3 signaling activation | U3A cells, IL-6 STAT3-luciferase reporter, luminescence; 100% = signal with IL-6 EC80 alone | activation (% of control), % at 5.6 µM | 190,000 compounds, 0.91% hits;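 active = activation above the screen-wide mean of compound activation plus 3 SD, cut at about 130% in these data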;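 note: 0% = background luminescence of wells with medium and substrate only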
#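 Material: STAT3-luciferase reporter U3A cells; Probe or stimulus: IL-6 (33 ng/mL); Incubation: compound pre-incubation 1 h before IL-6, then 6 h stimulation at 37 °C; Technique: luminescence from STAT3-driven luciferase reporter; Evaluation: % activation versus median of IL-6-stimulated wells; Controls: IL-6-only high control.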
# APP 5'UTR act: APP 5'UTR luciferase reporter activation. SH-SY5Y APP 5'UTR luciferase reporter, luminescence; zero percent = DMSO vehicle wells. activation, % at 2 µM. 190,000 compounds, 1% hits. AID 1276;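 active = activation above a set limit, based on mean plus 3 SD of controls, cut at about 140% in these data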
# NF-kB neuron act: compounds increasing NF-kB expression in human neuronal cells; NF-kB reporter expression; stronger effect = higher value; fold change at 12.5 µM; 190,000 compounds, 1.6% hits; in the data active = fold change above about 3.3
# * = called active by the depositor; nt = not tested or not shown.
SMILES,STAT1 blocker,STAT3 inh,STAT1 activator,STAT3 activator,APP 5'UTR act,NF-kB neuron act
Fc1ccc(-n2ncc3c(SCc4cccnc4)ncnc32)cc1,-18.6,28.8,117.5,76.9,89.8,3.4*
COc1ccc(NC(=S)c2ccc(N(C)C)cc2)cc1,-54.5,24.6,149.2*,81.5,135.4*,2.84
O=C(NCCc1ccccc1)c1ccncc1,-33.0,-11.2,130.0*,116.2,33.1,2.17
COc1ccc(NC2=Nc3cccc4cccc2c34)cc1OC,-6.2,29.8,105.6,78.7,-10.9,1.09
Cc1nc(N2CCCCC2)c2c(-c3cccs3)csc2n1,6.7,-7.1,92.3,108.1,-6.2,7.75*
COc1ccc(C(=O)OCCc2ccc(O)cc2)cc1,-53.4,5.8,148.5*,92.8,118.3,6.7*
COc1cc(N)c(Cl)cc1NC(=O)c1ccccc1,-7.9,9.3,107.3,97.6,-16.6,1.29
O=C(Nc1ccc(F)c(F)c1)c1cnc(-c2ccccc2)nc1-c1ccccc1,-4.7,3.0,104.2,101.6,-7.6,1.1
CC(C)(C)C(=O)NC(=S)Nc1sc2c(c1C(N)=O)CCC2,-53.6,-3.0,145.7*,106.6,46.0,2.13
CN(C)CCOc1cc(Cl)cc(Cl)c1,3.0,9.3,95.7,96.2,14.7,4.25*
CCSc1ncc(/C=N/Nc2ccccc2)n1C,0.1,-12.3,99.9,115.0,23.4,1.84
CC1CCCCC1NC(=O)CN1C(=O)CSc2cc(S(=O)(=O)N3CCCCCC3)ccc21 (centres undefined),3.3,2.0,97.0,106.2,-16.5,1.05
Cc1nc(N2CCC(C)CC2)c2c(C)c(C(=O)Nc3ccccc3C(F)(F)F)sc2n1,8.8,7.6,90.7,97.3,21.8,1.15
O=C(COc1cccc2ccccc12)N/N=C/c1ccccc1OCc1ccc(C(=O)O)cc1,-7.8,25.9,106.4,85.8,2.1,1.08
Cc1oc(C2CC2)cc1C(=O)O,2.9,-5.0,97.4,104.3,-5.6,1.09
N#Cc1ccccc1NC(=O)c1ccc2c(Cl)c3c(nc2c1)CCCC3,-21.7,-6.4,119.7,105.0,92.2,3.15
COc1ccc(-c2cc(C(=O)NCC3CCCO3)c3ccccc3n2)cc1 (centres undefined),-6.3,-9.1,105.2,109.5,20.2,1
Cc1occc1C(=O)NN=C1C2CC3CC(C2)CC1C3,-61.0,-18.2,149.6*,118.0,154.1*,2.49
CC(=O)c1cnc2c(-c3ccccc3)cnn2c1C,-22.9,21.3,120.8,84.9,12.9,1.31
Cc1nc(NC2=NCN(CCN3CCOCC3)CN2)nc2c(C)cccc12,0.4,-88.6,99.6,175.5*,35.5,nt
COc1ccc(N/C(C)=C/C(=O)c2ccccc2)cc1,-20.9,3.6,118.5,100.3,22.6,3.43*
COc1ccc(C)cc1N(C(=O)COc1cccc(F)c1)c1nc2ccccc2s1,-2.7,-35.5,102.5,134.3*,-8.8,1.07
CCCc1cc(C(=O)NCc2ccc(OC)cc2)no1,-12.9,-5.9,111.6,109.3,13.6,1.52
O=C(N/N=C/c1cccnc1)C(O)(c1ccccc1)c1ccccc1,3.1,4.0,97.2,100.7,-8.2,1.22
COc1ccc(CCCc2nnc(SCC(=O)Nc3ccccc3F)o2)cc1,3.4,7.9,96.4,95.2,11.9,1.57
SMILES,STAT1 blocker,STAT3 inh,STAT1 activator,STAT3 activator,APP 5'UTR act,NF-kB neuron act
O=C(Nc1ccccc1C(=O)N/N=C/c1ccncc1)c1ccccc1,54.0*,67.0*,50.2,44.8,16.2,1.34
Cc1ccc(C(=O)Nc2ccc3c(c2)ncn3C)cc1,-42.2,7.4,138.9*,94.7,139.5*,3.49*
Cn1cc(Br)c(C(=O)NC2C3CC4CC(C3)CC2C4)n1 (centres undefined),-50.7,-10.1,146.8*,108.5,14.4,1.09
Cc1ccc(S(=O)(=O)N2CCC(=O)N(C(COCc3cccc(C(F)(F)F)c3)Cc3ccccc3)CC2)cc1 (centres undefined),-14.5,-8.5,113.2,104.7,-3.4,1.65
O=C1CC(c2ccccc2)=Nc2ccccc2N1,4.3,8.5,96.0,94.3,0.1,1.56
CCOC(=O)C1(CCOc2ccccc2)CCN(Cc2cc(OC)c3c(c2)OCO3)CC1,7.1,14.7,92.0,91.4,6.6,0.7
CN(C)c1ccc(/C=C(/C#N)C(=O)NCc2ccccc2)o1,-31.6,-4.2,128.6*,106.8,38.2,1.52
COC(=O)c1sc(NC(=O)c2cc(-c3ccccc3)nc3ccccc23)c(C#N)c1C,7.2,48.7*,94.2,61.7,-7.5,1.03
O=S(=O)(Nc1nc2ccc(S(=O)(=O)N3CCCCC3)cc2s1)c1ccccc1,1.4,5.3,98.7,96.9,-21.9,0.73
O=C(CCSCc1ccccc1F)NCCc1ccccc1,-0.6,5.5,102.2,99.5,-5.5,1.14
COc1ccc(-c2cn3c(C)c(C(=O)NCc4ccc5c(c4)OCO5)sc3n2)cc1,3.5,21.7,96.8,86.2,-7.0,nt
COCCNC(=O)c1cc(-c2cccs2)on1,-38.8,-13.0,134.8*,115.3,27.2,6.39*
Cc1ccc(-c2csc(NC(=O)/C=C/c3ccco3)c2C(=O)O)cc1,-40.6,10.9,137.7*,98.3,63.2,1.67
COc1ccc(N2CCN(C(c3cc(OC)ccc3OC)c3nnnn3CC3CCCO3)CC2)cc1 (centres undefined),19.8,18.0,81.7,86.0,5.6,1.6
Cc1ccc(CSc2nnc(-c3ccncc3)o2)c(C)c1,-13.2,8.3,111.2,94.4,10.5,1.77
CSc1nc2ccc(NC(=O)c3ccco3)cc2s1,-43.5,11.0,139.5*,90.0,98.1,4.03*
O=C(O)c1ccccc1SCc1cn2ccccc2n1,-2.4,-7.3,102.1,108.6,11.4,0.96
COc1cc(/C=N/N=C(N)N)ccc1OCc1ccccc1Cl,11.0,12.1,89.6,92.0,13.3,4.31*
CCCCCCOC(=O)Sc1nc2ccccc2o1,-1.7,13.2,107.5,89.8,11.0,4.06*
Clc1ccc(OCCSc2ncccn2)c(Br)c1,-51.9,14.4,143.5*,91.8,174.2*,0.99
Cc1ccc(C(=O)NN(CCC(=O)NC(C)(C)C)C2=NS(=O)(=O)c3ccccc32)cc1,6.7,-2.7,94.0,100.1,18.1,1.15
COC(=O)c1ccc(NC(=S)Nc2ccc(O)cc2)cc1,-3.0,7.5,101.5,100.3,11.0,1.38
Cc1ccc(CNc2ccc3c(c2)ncn3C)cc1,-42.5,-9.2,139.1*,112.0,106.7,3.27
CCOC(=O)C1=C(N)OC(CCl)=C(C#N)C1c1ccsc1 (centres undefined),2.2,0.9,98.0,99.5,0.2,1.12
CCN(CC)c1ncnc2c1ncn2Cc1c(Cl)cccc1Cl,1.5,5.1,98.7,98.3,-1.9,0.99
Cc1ccc(C(=O)N/N=C/c2ccc3c(c2)OCO3)o1,-42.4,-30.0,137.5*,131.3,34.9,2
